The list is not random: actives were taken first. Their share in the collection is about 0.72%.
hIAP inh = human IAP inhibitors, primary screen, biochemical, luminescence, uHTS. Intestinal-type alkaline phosphatase (Homo sapiens), P09923. inhibition, % at 10 µM. purified IAP, CDP-Star luminescence, 30 min. AID 2544, 2010. hit rate 0.12% among 330,000;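 active = inhibition reaching a set limit with compound at 10 µM in the primary screen, cut at about 35% in these data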;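 also: plate controls were DMSO wells with enzyme for no effect and no-enzyme buffer wells for full effect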
mIAP act = activators of mouse IAP, primary screen, biochemical, luminescence, uHTS. hit rate 0.24% among 330,000. muIAP, CDP-Star luminescence, 30 min; stronger effect = higher value; 1 = vehicle-only enzyme signal, 0 = enzyme-free wells. activation factor at 10 µM. AID 2805, 2010. intestinal alkaline phosphatase [Mus musculus];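 active = activation factor of at least 2 at 20 µM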
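System: Mouse IAP enzyme | Also added: CDP-Star substrate | Dosing: Compounds dispensed in DMSO | Schedule: 30 min enzyme-substrate-compound incubation at room temperature | Technique: Chemiluminescence readout | Control set: DMSO-only wells and no-enzyme negative control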
bIAP act = bovine intestinal alkaline phosphatase activators, primary screen, biochemical, bovine IAP, CDP-star luminescence | alkaline phosphatase, intestinal [Bos taurus] | purified bovine IAP, 30 min; stronger effect = higher value; fold of DMSO-control signal, blank-subtracted | activation factor at 20 µM | hit rate 0.17% among 200,000 | AID 1016, 2008;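 active = activation factor of 2 or more at 20 µM, a signal rise over negative controls twice the positive control's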
bIAP inh = bovine intestinal alkaline phosphatase inhibitors, primary screen, selectivity assay for TNAP inhibitor project, biochemical, bovine IAP, CDP-star luminescence | alkaline phosphatase, intestinal [Bos taurus] | purified bovine IAP, 30 min | inhibition, % at 20 µM | 190,000 tested, under 10 active | AID 1019, 2008;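 active = over 50% inhibition of intestinal alkaline phosphatase at 20 µM in the single-dose screen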
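Incubation: 30 min reaction at room temperature / Material: purified bovine intestinal alkaline phosphatase (IAP) enzyme / Input: enzyme at 1/65,000,000 dilution / Dosing: 20 µM single dose / Signal: CDP-star luminescence signal / Reagent: CDP-star chemiluminescent phosphatase substrate, 30 µM final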
mIAP inh = inhibitors of mouse IAP, primary screen, biochemical, luminescence, uHTS | AID 2806, 2010 | inhibition, % at 10 µM | hit rate 0.2% among 330,000 | purified mouse IAP, CDP-Star luminescence, 30 min | intestinal alkaline phosphatase [Mus musculus];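 active = inhibition of at least 40% at 10 µM in the primary screen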;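 also: plate controls were DMSO with enzyme for no effect and no enzyme wells for full effect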
hIAP activ = human IAP activators, primary screen, biochemical, luminescence, uHTS; purified human IAP, CDP-Star luminescence, 30 min; stronger effect = higher value; 1 = vehicle-only enzyme, 0 = enzyme-free background; activation factor at 10 µM; hit rate 0.16% among 330,000;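 active = activation factor of the enzyme at least 2-fold when tested at 20 µM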
mIAP inh conf = inhibitors of mouse IAP, confirmation, biochemical, luminescence, single concentration; inhibition, % at 10 µM; AID 434971, 2010; shares compounds with mIAP inh; hit rate 4.7% among 11,000; purified mouse IAP, CDP-Star luminescence, 30 min;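 active = inhibition of at least 40% at 10 µM in either of the two replicates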;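 also: plate controls were DMSO wells with enzyme for no effect and buffer wells lacking enzyme for full effect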
An asterisk follows results filed as active; nt = not tested or not shown.

SMILES | hIAP inh | mIAP act | bIAP act | bIAP inh | mIAP inh | hIAP activ | mIAP inh conf
COc1cccc(N2C(=O)NC(=O)/C(=C/c3ccc([N+](=O)[O-])s3)C2=O)c1 | 7 | 0.52 | nt | nt | 48* | 0.93 | 51*
CC(C)(C)c1cc(C=C(C#N)C#N)cc(C(C)(C)C)c1O | 20 | 0.76 | nt | nt | 24 | 0.8 | nt
CCN(CC)c1ccc(/C=C2\C(=O)NC(=O)N(CC3CCCO3)C2=O)cc1 (stereo not drawn) | 5 | 0.89 | 0.2 | nt | 11 | 0.95 | nt
O=C1NC(=O)N(c2ccccc2)C(=O)/C1=C\c1ccc([N+](=O)[O-])s1 | 2 | 0.59 | nt | nt | 41* | 0.98 | 53*
O=C/C=C/c1ccccc1 | 9 | 0.96 | nt | nt | 4 | 0.91 | nt
CCOP(=S)(OCC)Oc1cc(C)oc(=O)c1 | 5 | 0.86 | nt | nt | 14 | 0.95 | nt
C#CCN1CCN(c2cccc(C(F)(F)F)c2)CC1 | -9 | 1.1 | 1 | -4 | -8 | 1.1 | nt
CCN(CC)c1ccc(/C=C2/C(=O)NC(=O)N(CC3CCCO3)C2=O)cc1 (stereo not drawn) | 9 | 0.97 | 1 | 1 | 3 | 0.91 | nt
O=C1NC(=O)N(c2cccc(Cl)c2)C(=O)/C1=C\c1ccc(Sc2nc3ccccc3[nH]2)o1 | -7 | 0.54 | 1 | 0 | 46* | 1.1 | 50*
Cc1ccc(C(O)(C(=O)NNC(=O)CN2CCN(C)CC2)c2ccc(C)cc2)cc1 | -2 | 1.1 | 0.9 | 10 | -13 | 1 | nt
O=C1NC(=O)N(Cc2ccco2)C(=O)/C1=C/c1ccc(-c2cccc([N+](=O)[O-])c2)o1 | 14 | 0.39 | 0.9 | 15 | 61* | 0.86 | 68*

From PubChem BioAssay
